Results taken from ChEMBL document CHEMBL1150430, “Flavonoids for controlling starch digestion: structural requirements for inhibiting human alpha-amylase” (J Med Chem, 2008).
pIC50: −log10 of the molar value.

Assays:
[1] = target: T1, Alpha-amylase 1A (Homo sapiens) (UniProt P0DUB6); assay: (§1) Inhibition of human salivary alpha-amylase; conditions: concentration not given here
T1 sequence (whole entry): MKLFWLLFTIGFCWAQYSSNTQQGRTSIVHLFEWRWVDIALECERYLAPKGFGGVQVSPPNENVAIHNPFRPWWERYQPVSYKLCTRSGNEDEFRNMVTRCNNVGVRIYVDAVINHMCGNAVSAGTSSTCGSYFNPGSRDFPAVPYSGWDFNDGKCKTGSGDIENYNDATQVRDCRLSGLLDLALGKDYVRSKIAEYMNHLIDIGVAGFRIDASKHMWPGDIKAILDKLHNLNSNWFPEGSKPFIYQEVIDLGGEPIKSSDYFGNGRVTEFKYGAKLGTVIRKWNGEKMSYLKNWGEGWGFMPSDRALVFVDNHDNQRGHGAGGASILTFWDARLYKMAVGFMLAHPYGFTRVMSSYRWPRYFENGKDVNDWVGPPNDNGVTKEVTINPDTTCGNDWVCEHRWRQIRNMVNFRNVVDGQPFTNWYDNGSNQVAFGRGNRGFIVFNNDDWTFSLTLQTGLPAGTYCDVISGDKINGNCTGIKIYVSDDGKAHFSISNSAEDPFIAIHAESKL
In short: (§2)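 Human salivary α-amylase (type IX-A), diluted in water on the day of use, preincubated 30 min with test compound in 50 mM NaH2PO4/50 mM NaCl/0.5 mM CaCl2/0.1% BSA, pH 6.0 (DMSO stocks). Reducing sugar by Nelson-Somogyi, A540; IC50 and maximum % inhibition.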

Alpha-amylase 1A = target: T2, Alpha-amylase 1A (Homo sapiens, UniProt P0DUB6); assay: as §1; in short: as §2
T2 sequence (P0DUB6 whole entry): T1 sequence (whole entry)

COc1ccc([C@@H]2CC(=O)c3c(O)cc(O)cc3O2)cc1O
inhibition [1]: 39.8%

Oc1cc(O)c2c(c1)O[C@H](c1ccc(O)c(O)c1)[C@@H](O)C2
inhibition [1]: 13.1%

O=c1c(-c2ccc(O)cc2)coc2cc(O)ccc12
inhibition [1]: 23.3%

O=c1cc(-c2ccc(O)cc2)oc2cc(O)c(O)c(O)c12 [SCUTELLAREIN]
inhibition [1]: 98.4% | pIC50 (Alpha-amylase 1A): 5.02

C[C@H]1O[C@H](O[C@H]2[C@H](O)[C@@H](O)[C@@H](O[C@H]3[C@H](O)[C@@H](O)[C@H](O)O[C@@H]3CO)O[C@@H]2CO)[C@H](O)[C@@H](O)[C@@H]1N[C@H]1C=C(CO)[C@@H](O)[C@H](O)[C@H]1O
inhibition [1]: 99.2%

COc1ccc(-c2cc(=O)c3c(O)cc(O)cc3o2)cc1
inhibition [1]: 14.1%

O=c1cc(-c2ccc(O)c(O)c2)oc2cc(O)cc(O)c12 [LUTEOLIN]
inhibition [1]: 88.8% | pIC50 (Alpha-amylase 1A): 4.74

O=C1C[C@@H](c2ccc(O)cc2)Oc2cc(O)cc(O)c21
inhibition [1]: 26.8%

COc1cc(O)c2c(=O)cc(-c3ccc(O)cc3)oc2c1
inhibition [1]: 17.5%

O=c1c(O)c(-c2ccc(O)cc2)oc2cc(O)cc(O)c12
inhibition [1]: 34.5%

O=c1c(O)c(-c2ccc(O)c(O)c2)oc2cc(O)ccc12 [FISETIN]
inhibition [1]: 85.6% | pIC50 (Alpha-amylase 1A): 4.71

O=c1c(O)c(-c2ccc(O)c(O)c2)oc2cc(O)c(O)c(O)c12 [QUERCETAGETIN]
inhibition [1]: 97.6% | pIC50 (Alpha-amylase 1A): 4.99

O=c1c(O)c(-c2ccc(O)c(O)c2)oc2cc(O)cc(O)c12 [QUERCETIN]
inhibition [1]: 82.1% | pIC50 (Alpha-amylase 1A): 4.67

O=c1c(-c2ccc(O)cc2)coc2cc(O)cc(O)c12
inhibition [1]: 25.1%

O=c1c(O)c(-c2cc(O)c(O)c(O)c2)oc2cc(O)cc(O)c12 [MYRICETIN]
inhibition [1]: 79% | pIC50 (Alpha-amylase 1A): 4.52

COc1ccc(-c2cc(=O)c3c(O)cc(O)cc3o2)cc1O
inhibition [1]: 19.2%

Oc1cc(O)c2c(c1)O[C@H](c1ccc(O)c(O)c1)[C@H](O)C2
inhibition [1]: 10.3%

COc1cc(-c2oc3cc(O)cc(O)c3c(=O)c2O)ccc1O
inhibition [1]: 35.4%

COc1cc(O)c2c(=O)c(O)c(-c3ccc(O)c(O)c3)oc2c1
inhibition [1]: 8.1%
